# Insulin prom up – MIN6 insulin promoter up-regulation; z-score at 5 µM; MIN6 insulin promoter-GFP reporter, high-content imaging; stronger effect = higher value; 0.3% of 190,000 active; AID 1625;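 active = z-score above 3 at 5 µM with at least 500 cells counted in the well; inconclusive = wells under 500 cells, flagged as cytotoxic or low count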
# b-catenin transl – modulators of beta-catenin nuclear translocation; HeLa beta-catenin nuclear translocation, immunofluorescence imaging; nuclear translocation activity, % at 5 µM; 0.3% of 190,000 active;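 active = nuclear translocation activity above 50% at 5 µM, with a well cell count of 50 or more; inconclusive = wells under 50 cells across six images, flagged as toxic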;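 also: per-cell ratio of nuclear to cytoplasmic median beta-catenin stain intensity; plate controls were DMSO negative control for no effect and GSK-3 inhibitor IX positive control for full effect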
#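 Test system: human HeLa cells, endogenous beta-catenin. Times: 24 h compound exposure, 37°C. Measured by: beta-catenin immunofluorescence imaging with DAPI.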
# HSV augment – HSV replication enhancement | HSV replication augmentation in cells, fold increase | maximum fold increase | 0.005% of 220,000 active | AID 1956; in the data active = maximum fold increase above about 1.5; inconclusive = no clear call, values can overlap the other calls; tested in PC3 cells
# MT stabilizer – stabilizes microtubules in HeLa cells. HeLa tubulin immunostaining HCS, 24 h; share of cells brighter than vehicle mean+2SD. % tubulin-high responders, % at 10 µM. 0.83% of 200,000 active. AID 2205;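 active = plate Z-score above 3 for both tubulin-high and condensed-nucleus cell shares, with cell loss under 80%, at 10 µM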;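 also: anti alpha tubulin signal scored within the nucleus-defined area of each cell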
# Autophagy HCS – modulators of autophagy. 0.98% of 190,000 active. MEF GFP-LC3 puncta imaging; test concentration mostly 10 µM. AID 463193. calls only at 10 µM (by protocol);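 active = percentage of spot-positive cells more than 3 SD above its plate mean, without a fluorescence outlier flag or 80% toxicity; inconclusive = no clear call, values can overlap the other calls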;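 also: spot-positive cell cutoff set from DMSO-treated cells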
# Furin inh – human furin inhibition; inhibition, % at 20 µM or 30 µM; AID 463115; 0.061% of 220,000 active; purified furin, fluorogenic substrate cleavage; in the data active = inhibition above about 25%
# Target sequence (P09958 108-714 limits assumed): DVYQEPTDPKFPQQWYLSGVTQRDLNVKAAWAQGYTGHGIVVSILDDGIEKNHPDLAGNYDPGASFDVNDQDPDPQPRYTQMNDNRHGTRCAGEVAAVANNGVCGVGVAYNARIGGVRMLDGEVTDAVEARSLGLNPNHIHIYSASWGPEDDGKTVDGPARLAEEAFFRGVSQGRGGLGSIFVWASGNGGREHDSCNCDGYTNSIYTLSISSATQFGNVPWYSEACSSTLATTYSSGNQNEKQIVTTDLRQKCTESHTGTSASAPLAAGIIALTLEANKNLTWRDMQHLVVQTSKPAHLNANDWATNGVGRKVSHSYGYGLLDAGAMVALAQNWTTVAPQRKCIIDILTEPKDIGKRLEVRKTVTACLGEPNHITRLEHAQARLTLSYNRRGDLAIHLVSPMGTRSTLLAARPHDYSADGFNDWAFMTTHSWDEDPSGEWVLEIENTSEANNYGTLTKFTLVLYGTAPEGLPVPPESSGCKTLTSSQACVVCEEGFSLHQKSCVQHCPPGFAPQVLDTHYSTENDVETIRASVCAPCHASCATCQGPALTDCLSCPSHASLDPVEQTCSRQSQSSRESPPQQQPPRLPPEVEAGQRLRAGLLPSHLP
# The depositor's hits bear a star; i = inactive; ? = inconclusive; / = not tested or not shown; + = active, no number. Most compounds without a hit are left out; they make up all but 1.9% or so of the library.
SMILES,Insulin prom up,b-catenin transl,HSV augment,MT stabilizer,Autophagy HCS,Furin inh
CCN(CC)c1ccc(/C=C(/C#N)C(=O)NC(C)C)o1,/,1,?,2,i,4
COc1ccc(C(C)(C)C)cc1NC(=O)Cn1cnnn1,0.29,9,i,4,i,-25
COC(=O)Nc1ccc(S(=O)(=O)N2CCCc3ccccc32)cc1,0.56,-1,i,19*,+,-24
CN(C)c1ccc(/C=N/NC(=O)c2ccc(Cl)cc2)cc1,/,/,i,1,i,-9
O=C(N/N=C/c1cccc(Oc2ccccc2)c1)c1cccc(Br)c1,0.07,0,i,2,i,-21
CCOC(=O)c1sc2cc([N+](=O)[O-])cc(SCCO)c2c1N,0.25,0,i,2,+,-6
C1CCC(C(CC2CCCCN2)C2CCCCC2)CC1 (centres undefined),/,7,i,35*,+,-16
COc1ccc(N2C(=O)CS/C2=N\C(=S)Nc2ccccc2)cc1,-0.37,-1,i,/,/,-25
CC1CCN(CCCNC(=O)c2ccc3c(=O)n(Cc4ccc(Cl)cc4)c(=S)[nH]c3c2)CC1,0.81,3,i,31,+,-7
CCOC(=O)c1c(C)c(C(=O)Nc2ccccc2)c(C)n1CC,-0.3,-4,/,6,i,-16
CN(C)c1ccc(/C=N/NC(=O)c2ccccc2Cl)cc1,0.2,77*,i,21*,i,4
CN(CCCN1CCOCC1)Cc1cn(C)nc1-c1ccccc1F,-0.08,0,i,4,i,-30
O=[N+]([O-])c1ccc(Cl)cc1N1CCCCC1,-0.26,0,i,2,+,-8
CCOC(=O)Cc1c(C)c2c(C)nn(-c3ccccc3)c2oc1=O,-1.4,/,i,4,i,-7
OCC(O)C1OC(Nc2ccc(Cl)cc2)C(O)C1O (centres undefined),0.02,1,i,/,/,-8
COC(=O)CSc1nc2ccccn2c(=O)c1C=O,/,-2,i,1,i,-19
COCCOC(=O)c1[nH]c2c(c1C)C(=O)CC(c1ccc(F)cc1)C2 (centres undefined),-0.18,78*,i,22*,i,-19
CC(C)c1ccccc1NC(=O)COC(=O)c1c2c(nc3ccccc13)CCN(Cc1ccccc1)C2,-1.3,/,i,2,+,-4
COc1ccc(-c2ocnc2C(=O)NCc2nn(-c3ccccc3)nc2C)cc1,0.33,-2,i,/,/,-9
CC(/C=C/C(=O)c1ccc(C)cc1)=C\c1ccccc1,0.72,0,/,3,i,-16
O=C1c2ccccc2OC2(C=Cc3ccccc3O2)N1Cc1ccccc1 (centres undefined),/,48,/,42*,i,-8
N#CC1=C(N)NC(SCc2ccccc2)=C(C#N)C12CCCCC2,-0.49,58*,/,30*,i,-24
NS(=O)(=O)c1ccc(NC=C2C(=O)OC3(CCCCC3)OC2=O)cc1,3.8*,/,i,5,i,-5
COc1ccc(N(C(=O)c2ccco2)S(=O)(=O)c2ccccc2)cc1,0.31,/,i,1,i,2
CC(=O)CSc1nnc2c3ccccc3nc(C(C)(C)C)n12,/,0,i,2,i,-27
SMILES,Insulin prom up,b-catenin transl,HSV augment,MT stabilizer,Autophagy HCS,Furin inh
COc1ccccc1C(=O)Nc1ccc(C2=NNC(=O)CC2C)cc1 (centres undefined),-1.4,4,/,1,i,-13
COn1c(SCc2ccc(C)cc2C)nc2ccccc2c1=O,-0.6,51*,i,41*,i,-9
COc1cc(C2C(C#N)=C(C)NC3=C2C(=O)c2ccccc23)cc(OC)c1OC (centres undefined),-0.76,5,i,16*,i,-29
CCn1c(SCC(=O)Nc2nc(-c3ccc(C)cc3)cs2)nnc1-c1ccccc1,-0.33,/,i,2,i,-7
CCOc1cc(-c2cc(-c3ccc(C)cc3)nc(N)c2C#N)ccc1O,-0.13,69*,i,49*,+,-17
Cc1nc2ccccc2c(=O)n1NCc1cc(Br)cs1,-0.07,-2,i,2,i,-21
CC1CCCCN1C(=O)C1CCCCN1S(=O)(=O)c1cccc([N+](=O)[O-])c1 (centres undefined),-0.05,0,i,/,/,-8
Cc1c(NC(=O)CNCc2ccc3c(c2)OCO3)c(=O)n(-c2ccccc2)n1C,-0.15,1,i,/,/,-28
COc1ccc2[nH]c(=O)c(CN(C)C(=O)c3ccncc3)cc2c1,-0.65,-5,i,2,i,-23
CCOC(=O)c1c(CN2CCN(c3ccccc3)CC2)oc2ccc(O)cc12,1.2,3,i,13*,i,-20
Nc1ccc2c(c1)Cc1cc([N+](=O)[O-])ccc1-2,/,-1,?,3,+,-26
OC1(c2ccc(Cl)c(Cl)c2)C[n+]2ccccc2N1Cc1ccccc1 (centres undefined),-0.61,0,i,/,/,-56
Cc1nn(-c2ccccc2)c(C)c1/C=N/NC(=O)c1cc(-c2cccs2)[nH]n1,-2,162*,i,8.9*,i,-21
CC(Sc1nc(N(C)C)nc(N2CCOCC2)n1)C(=O)Nc1ccccc1 (centres undefined),-1.3,0,i,4,i,-14
Cc1c(Cl)cccc1NC(=O)COC(=O)c1c2c(nc3ccccc13)CCN(Cc1ccccc1)C2,-0.22,-1,i,3,+,-4
Cc1ccc(Nc2c(-c3ccc(N4CCOCC4)cc3)nc3ncccn23)cc1,0.75,3,/,3,+,-12
CCN1CC=C2C(C#N)=C(N)C(C#N)(C#N)C(CCc3ccccc3)C2C1 (centres undefined),/,-7,?,6,+,-17
COc1cc(OC)cc(C(=O)Nc2c(C)nn(-c3ccccc3)c2C)c1,/,0,i,13*,i,-11
CCCn1c(CCC(=O)O)nc2cc(S(N)(=O)=O)ccc21,0.42,-1,i,/,/,-18
O=c1oc(-c2ccccc2NS(=O)(=O)c2ccc3ccccc3c2)nc2ccccc12,0.3,2,i,3,i,2

# Assay outcomes: PubChem BioAssay, several laboratories
